Data from ChEMBL document CHEMBL4049388, “Facile and efficient access to Androsten-17-(1',3',4')-pyrazoles and Androst-17β-(1',3',4')-pyrazoles via Vilsmeier reagents, and their antiproliferative activity evaluation in vitro” (Eur J Med Chem, 2017).
Calls of active or inactive are those of the source. No cut-off for these calls is given here.

Legend:
HeLa [1] = test: Induction of apoptosis in human HeLa cells assessed as apoptotic body formation at 7.5 uM after 48 hrs by Hoechst 33342 staining based fluorescence microscopic method; type: functional, cell-based
Procedure, shortened: (§1)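 Hela cells seeded at 10^6 per well on cover slips and incubated 16 h. Then exposed 48 h at 2.5, 5.0 or 7.5 μM, DMSO negative control. Cells fixed in 4% paraformaldehyde for 15 min, washed in PBS, stained with Hoechst 33342 for 10 min. Nuclear morphology viewed by fluorescence microscopy, ex 350 nm / em 460 nm.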

HeLa [2] = test: Induction of apoptosis in human HeLa cells assessed as gated cells at early apoptotic stage at 7.5 uM after 24 hrs by Annexin-V-FITC/propidium iodide staining based flow cytometry (reference value: 0.04%); type: functional
Procedure, shortened: (§2)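 Hela cells seeded at 10^6 per well and stabilized 24 h at 37 °C, 5% CO2. Then treated 24 h at 2.5, 5.0 or 7.5 μM, DMSO negative control. Cells washed in cold PBS, resuspended at 1×10^6 cells/mL in cold binding buffer, stained with annexin V-FITC then PI for 15 min in dark, analysed by flow cytometry.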

HeLa [3] = test: Induction of apoptosis in human HeLa cells assessed as gated cells at viable stage at 7.5 uM after 24 hrs by Annexin-V-FITC/propidium iodide staining based flow cytometry (reference value: 99.88%); type: functional; procedure, shortened: as §2
HeLa [4] = test: Induction of apoptosis in human HeLa cells assessed as irregular nucleus at 7.5 uM after 48 hrs by Hoechst 33342 staining based fluorescence microscopic method; type: functional, cell-based; procedure, shortened: as §1
HeLa [5] = test: Induction of apoptosis in human HeLa cells assessed as total cells at viable stage at 2.5 uM after 24 hrs by Annexin-V-FITC/propidium iodide staining based flow cytometry (reference value: 96.16%); type: functional; procedure, shortened: as §2
HeLa [6] = test: Cytotoxicity against human HeLa cells assessed as growth inhibition at 10 uM after 72 hrs by SRB assay relative to control; type: functional; settings: read-out: GI
Procedure, shortened: (§3)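 SRB single-dose screen at 10 μM on 293T, A549, Hela and MCF-7 cells. Results reported as percent inhibitory ratio (mean ± SD).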

HeLa [7] = test: Cell cycle arrest in human HeLa cells assessed as accumulation at G2 phase at 5 uM after 24 hrs by propidium iodide staining based flow cytometry (reference value: 24.36%); type: functional
HeLa [8] = test: Induction of apoptosis in human HeLa cells after 48 hrs by Hoechst 33342 staining based fluorescence microscopic method; type: functional, cell-based; procedure, shortened: as §1
HeLa [9] = test: Induction of apoptosis in human HeLa cells assessed as total cells at necrotic stage at 2.5 uM after 24 hrs by Annexin-V-FITC/propidium iodide staining based flow cytometry (reference value: 0.05%); type: functional; procedure, shortened: as §2
HeLa [10] = test: Induction of apoptosis in human HeLa cells assessed as gated cells at early apoptotic stage at 2.5 uM after 24 hrs by Annexin-V-FITC/propidium iodide staining based flow cytometry (reference value: 0.04%); type: functional; procedure, shortened: as §2
HeLa [11] = test: Induction of apoptosis in human HeLa cells assessed as gated cells at late apoptotic stage at 2.5 uM after 24 hrs by Annexin-V-FITC/propidium iodide staining based flow cytometry (reference value: 0.03%); type: functional; procedure, shortened: as §2
HeLa [12] = test: Cell cycle arrest in human HeLa cells assessed as accumulation at G1 phase at 2.5 uM after 24 hrs by propidium iodide staining based flow cytometry (reference value: 56.72%); type: functional
HeLa [13] = test: Induction of apoptosis in human HeLa cells assessed as gated cells at viable stage at 5 uM after 24 hrs by Annexin-V-FITC/propidium iodide staining based flow cytometry (reference value: 99.88%); type: functional; procedure, shortened: as §2
HeLa [14] = test: Induction of apoptosis in human HeLa cells assessed as total cells at viable stage at 7.5 uM after 24 hrs by Annexin-V-FITC/propidium iodide staining based flow cytometry (reference value: 96.16%); type: functional; procedure, shortened: as §2
MCF7 = test: Cytotoxicity against human MCF7 cells assessed as growth inhibition at 10 uM after 72 hrs by SRB assay relative to control; type: functional; settings: MCF7, 72 h, read-out: GI; procedure, shortened: as §3

In the case of `CCNCc1cn(-c2ccccc2)nc1C1=CC[C@H]2[C@@H]3CC=C4C[C@@H](O)CC[C@]4(C)[C@H]3CC[C@]12C`, the Activity (HeLa [1]) is reported as “Active”, the Activity (HeLa [2]) is reported as 8.37% and the Activity (HeLa [3]) is reported as 87.49%. For the same compound, the Activity (HeLa [4]) was “Active”, the Activity (HeLa [5]) was 95.73% and the inhibition of growth at 10 µM (HeLa [6]) was 92.8%. The Activity (HeLa [7]) was 22.53%, the Activity (HeLa [8]) was “Dose-dependent effect” and the Activity (HeLa [9]) was 1.28%. It also gave an Activity (HeLa [10]) of 0.59%, an Activity (HeLa [11]) of 0.16% and an Activity (HeLa [12]) of 51.99%. The Activity (HeLa [13]) was 93.44%, the Activity (HeLa [14]) was 78.35% and the inhibition of growth at 10 µM (MCF7) was 89.3%.
